Assay results from publication PMC9826235 (Chembiochem, 2022).

Tested on: monoclonal anti-HpTGEKP antibody
Format: binding, mouse
Conditions: gas phase complex dissociation; for TambΔSmg# / ΔGm0g# / ΔHm0g#: neutral and resting complex, Tamb 298 K, two measurement series except 02; for ΔHm0g# (approximate values in running text): text rounding of Table 3
In short: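 Test phospho-hexapeptides and monoclonal antibody, each in 200 mM ammonium acetate, were mixed at a 3:1 peptide:antibody molar ratio. The mixtures were nano-electrosprayed, and multiply charged immune complex ions underwent gas phase dissociation; an unphosphorylated hexapeptide served as control. Data were duplicate series (mean, SD), fitted with a Boltzmann sigmoid. Enthalpies came from Arrhenius and Gibbs-Helmholtz plots taken at 1/Tamb.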

| Substance | TambΔSmg# | ΔGm0g# | ΔHm0g# | ΔHm0g# (approximate values in running text) |
| --- | --- | --- | --- | --- |
| HpTREKP [compound 10] | -15.43 kcal/mol | +64.83 kJ/mol | +0.28 kJ/mol | ~+1.8 kJ/mol |
| HpSGERP [compound 06] | -15.87 kcal/mol | +64.65 kJ/mol | -0.418 kcal/mol |  |
| HpTGEKP [compound 01] | -15.8 kcal/mol | +64.75 kJ/mol | -0.33 kcal/mol |  |
| HpTGERP [compound 02] | -15.74 kcal/mol | +64.79 kJ/mol | -0.261 kcal/mol |  |
| HpTEEKP [compound 09] | -15.93 kcal/mol | +64.64 kJ/mol | -0.485 kcal/mol | approx. −2.0 kJ/mol |
| HpTGEKL [compound 07] | -15.82 kcal/mol | +64.69 kJ/mol | -0.363 kcal/mol |  |
| HpTGKKP [compound 05] | -15.06 kcal/mol | +64.84 kJ/mol | +1.81 kJ/mol | approx. +0.3 kJ/mol |
